The structures appear in SMILES notation. Values after ≈ are worked out from the molar mass of the structure shown. Active and inactive are the calls of the source. The calls are words filed in the database; no cut-off is given here.

The subject of data set [1] is MDA-MB-468. Put plainly: Antiproliferative activity against human MDA-MB-468 cells harbouring STAT3 assessed as reduction in cell viability incubated for 72 hrs by CyQuant assay. In kind it is functional, cell-based. Particulars: MDA-MB-468, 72 h.
For data set [2], the system named is MCF7. Put plainly: Antiproliferative activity against human MCF7 cells assessed as reduction in cell viability incubated for 72 hrs by CyQuant assay. Particulars: MCF7, 72 h. The data set is classed as functional, cell-based.
The test system of data set [3] is MCF-10A. Put plainly: Cytotoxicity against human MCF-10A cells assessed as reduction in cell viability incubated for 72 hrs by CyQuant assay. In kind it is cell-based.
Data set [4] has as its target Signal transducer and activator of transcription 3 (Homo sapiens) (UniProt P40763). Description: Binding affinity to STAT3 (unknown origin) assessed as change in entropy by isothermal titration calorimetry.
For data set [5] the target is unchanged. Description: Inhibition of oligonucleotide [32P]-labelled 5'-AGCITCATTTCCCGTAAATCCCTA hSIE probe binding to STAT3 in human MDA-MB-468 cell nuclear extract at 5 uM by EMSA analysis. As to conditions: time upper […], TDE = time-dependent effect. (In general: In EMSA bound probe runs differently from free probe, usually more slowly.)
For data set [6] the target is unchanged. Description: Inhibition of STAT3 in human MDA-MB-231 cells assessed as effect on EGFR expression at 1 to 3 uM incubated for 3 to 24 hrs by immunoblotting analysis. Particulars: dose 1-3 µM, time lower 3.0 hrs, time upper […]. In kind it is cell-based. Put shortly:
(§1)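 MDA-MB-231 cells treated with 1 or 3 μM compound. Whole-cell lysates prepared in RIPA buffer and immunoblotted for EGFR, JAK2, Src, AKT and ERK1/2.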
On the technique in general: A western blot detects proteins with antibodies after separation by electrophoresis.

Data set [7] shares this target. Put plainly: Inhibition of STAT3 in human MDA-MB-231 cells assessed as effect on JAK2 expression at 1 to 3 uM incubated for 3 to 24 hrs by immunoblotting analysis. The data set is classed as cell-based. Particulars: dose 1-3 µM, time lower 3.0 hrs, time upper […]. Put shortly:
as §1

For data set [8] the target is unchanged. Put plainly: Inhibition of STAT3 in human MDA-MB-231 cells assessed as effect on Src expression at 1 to 3 uM incubated for 3 to 24 hrs by immunoblotting analysis. In kind it is cell-based. Particulars: dose 1-3 µM, time lower 3.0 hrs, time upper […]. In a few lines:
as §1

Data set [9] has the same target. Description: Inhibition of STAT3 in human MDA-MB-231 cells assessed as effect on Akt expression at 1 to 3 uM incubated for 3 to 24 hrs by immunoblotting analysis. In kind it is cell-based. As to conditions: dose 1-3 µM, time lower 3.0 hrs, time upper […]. Put shortly: as §1
Data set [10] has the same target. Put plainly: Inhibition of STAT3 in human MDA-MB-231 cells assessed as effect on Erk1/2 expression at 1 to 3 uM incubated for 3 to 24 hrs by immunoblotting analysis. The data set is classed as cell-based. As to conditions: dose 1-3 µM, time lower 3.0 hrs, time upper […]. In a few lines:
as §1

The subject of data set [11] is MDA-MB-231. Description: Anticlonogenic activity against human MDA-MB-231 cells assessed as inhibition of colony formation at 0.5 uM incubated for 4 hrs by crystal violet staining based assay. In kind it is functional, cell-based. Put shortly: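 MDA-MB-231 cells seeded as single-cell cultures (250 cells per well), treated once the next day with compound at 0–1 μM and grown until large colonies were visible. Colonies stained with crystal violet for 4 h and photographed. Three independent determinations.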

Data set [12] has as its target Signal transducer and activator of transcription 3 (Homo sapiens) (UniProt P40763). Put plainly: Inhibition of STAT3 in human MDA-MB-231 cells assessed as inhibition of c-myc expression at 1 to 3 uM incubated for 3 to 24 hrs by immunoblotting analysis. The data set is classed as cell-based. Particulars: dose 1-3 µM, time lower 3.0 hrs, time upper […]. In a few lines:
(§2)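 MDA-MB-231 cells treated with 1 or 3 μM compound for 3–24 h. Equal-protein whole-cell lysates (RIPA) immunoblotted for c-Myc, Bcl-2, VEGF, survivin and tubulin. Control is 0.05% DMSO-treated cells. Two to three independent determinations.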

The target is the same in data set [13]. Put plainly: Inhibition of STAT3 in human MDA-MB-231 cells assessed as inhibition of VEGF expression at 1 to 3 uM incubated for 3 to 24 hrs by immunoblotting analysis. Particulars: dose 1-3 µM, time lower 3.0 hrs, time upper […]. In kind it is cell-based. Put shortly:
as §2

Data set [14] has the same target. Description: Inhibition of STAT3 in human MDA-MB-231 cells assessed as inhibition of Bcl-2 expression at 1 to 3 uM incubated for 3 to 24 hrs by immunoblotting analysis. As to conditions: dose 1-3 µM, time lower 3.0 hrs, time upper […]. In kind it is cell-based. In a few lines:
as §2

Data set [15] has the same target. Description: Inhibition of STAT3 in human MDA-MB-231 cells assessed as inhibition of survivin expression at 1 to 3 uM incubated for 3 to 24 hrs by immunoblotting analysis. The data set is classed as cell-based. As to conditions: dose 1-3 µM, time lower 3.0 hrs, time upper […]. In a few lines:
as §2

For data set [16] the target is unchanged. Description: Inhibition of STAT3 in human MDA-MB-231 cells assessed as induction of PARP cleavage at 1 to 3 uM incubated for 3 to 24 hrs by immunoblotting analysis. Particulars: dose 1-3 µM, time lower 3.0 hrs, time upper […]. In kind it is cell-based. In a few lines:
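Equal-protein whole-cell lysates run on SDS-PAGE/Western and probed for full-length and cleaved PARP, pYSTAT3, STAT3 and tubulin. Control is 0.05% DMSO. Two independent determinations.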

A short description of data set [17]: Aqueous solubility of compound in simulated gastric fluid. The data set is classed as physicochemical. As to conditions: simulated gi fluid.
The nature of data set [18]: Aqueous solubility of compound in simulated intestinal fluid. In kind it is physicochemical. As to conditions: simulated gi fluid.
The nature of data set [19]: Drug metabolism of compound in human liver microsomes assessed as metabolite formation. The data set is classed as ADME, Microsome. For orientation: Liver microsomes are vesicles of endoplasmic reticulum, rich in cytochrome P450 enzymes.
Data set [20] in a line: Drug metabolism of compound in human liver microsomes assessed as hydroxy-acid metabolite formation. The data set is classed as ADME, Microsome.

Signal transducer and activator of transcription 3 (Homo sapiens), sequence (P40763 whole entry): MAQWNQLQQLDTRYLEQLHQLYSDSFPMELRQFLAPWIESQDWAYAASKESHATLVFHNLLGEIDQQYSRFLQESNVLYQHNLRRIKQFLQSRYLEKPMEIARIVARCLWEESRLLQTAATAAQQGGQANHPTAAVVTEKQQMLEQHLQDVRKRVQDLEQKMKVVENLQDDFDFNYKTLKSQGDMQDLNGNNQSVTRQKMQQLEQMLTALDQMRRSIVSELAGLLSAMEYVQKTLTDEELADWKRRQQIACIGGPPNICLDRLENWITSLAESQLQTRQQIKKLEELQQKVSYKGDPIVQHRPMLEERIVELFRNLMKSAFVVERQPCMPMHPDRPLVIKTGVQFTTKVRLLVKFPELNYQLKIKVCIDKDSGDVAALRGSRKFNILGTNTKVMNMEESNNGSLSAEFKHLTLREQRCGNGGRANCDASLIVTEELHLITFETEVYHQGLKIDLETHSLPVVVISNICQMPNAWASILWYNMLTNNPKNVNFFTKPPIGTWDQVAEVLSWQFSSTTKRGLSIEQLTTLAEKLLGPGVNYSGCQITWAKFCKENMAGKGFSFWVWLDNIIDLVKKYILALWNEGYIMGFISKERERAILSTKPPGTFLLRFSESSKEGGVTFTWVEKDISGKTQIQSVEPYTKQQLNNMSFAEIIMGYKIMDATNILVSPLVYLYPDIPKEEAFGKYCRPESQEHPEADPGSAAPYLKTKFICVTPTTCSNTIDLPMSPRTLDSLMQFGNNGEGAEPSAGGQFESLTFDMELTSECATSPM

For orientation: EC50 means the concentration at which the effect is half-maximal. A word on the solubility: it is the concentration that dissolves in the medium under given conditions. A high value points to a readily soluble substance. Take `O=C1OCc2cc(N(Cc3ccc(C4CCCCC4)cn3)C(=O)[C@H]3CCN3S(=O)(=O)c3c(F)c(F)c(F)c(F)c3F)ccc21`: the figures for the EC50 in [1], in data set [2] and in data set [3] were 1 µM, 4.6 µM and 4.6 µM, respectively. For the same compound, the -TdeltaS in [4] is -2.84 kcal/mol. In data set [5], the inhibition entry is “Tde”. Also, the inhibition result in data set [6], in data set [7], in data set [8], in data set [9], in [10] and in data set [11] was “Active” throughout. Moreover, the inhibition result in [12], in data set [13], in data set [14], in data set [15] and in [16] was “Active” each time. In addition, the figures for the solubility in data set [17] and in data set [18] were 116 µg/mL (≈ 183 µM) and 200 µg/mL (≈ 315 µM), respectively. Further, the Drug metabolism entry in [19] and in data set [20] was “Metabolite_Detected” each time.

The values above are taken from ChEMBL document CHEMBL4706639, “Discovery of Novel Azetidine Amides as Potent Small-Molecule STAT3 Inhibitors” (J Med Chem, 2021).
